Source: ChEMBL document CHEMBL1142488, “Synthesis of N-substituted 5-[2-(N-alkylamino)ethyl]dibenzo[c,h][1,6]naphthyridines as novel topoisomerase I-targeting antitumor agents” (Bioorg Med Chem, 2008)
pIC50: −log10 of the molar value.

How the values were obtained:
[1] = target: T1, DNA topoisomerase 1 (Homo sapiens) (UniProt P11387); experiment: Inhibition of human topoisomerase 1 mediated DNA cleavage assessed as effective drug concentration causing 10% YepG plasmid cleavage relative to camptothecin
T1 sequence (whole entry): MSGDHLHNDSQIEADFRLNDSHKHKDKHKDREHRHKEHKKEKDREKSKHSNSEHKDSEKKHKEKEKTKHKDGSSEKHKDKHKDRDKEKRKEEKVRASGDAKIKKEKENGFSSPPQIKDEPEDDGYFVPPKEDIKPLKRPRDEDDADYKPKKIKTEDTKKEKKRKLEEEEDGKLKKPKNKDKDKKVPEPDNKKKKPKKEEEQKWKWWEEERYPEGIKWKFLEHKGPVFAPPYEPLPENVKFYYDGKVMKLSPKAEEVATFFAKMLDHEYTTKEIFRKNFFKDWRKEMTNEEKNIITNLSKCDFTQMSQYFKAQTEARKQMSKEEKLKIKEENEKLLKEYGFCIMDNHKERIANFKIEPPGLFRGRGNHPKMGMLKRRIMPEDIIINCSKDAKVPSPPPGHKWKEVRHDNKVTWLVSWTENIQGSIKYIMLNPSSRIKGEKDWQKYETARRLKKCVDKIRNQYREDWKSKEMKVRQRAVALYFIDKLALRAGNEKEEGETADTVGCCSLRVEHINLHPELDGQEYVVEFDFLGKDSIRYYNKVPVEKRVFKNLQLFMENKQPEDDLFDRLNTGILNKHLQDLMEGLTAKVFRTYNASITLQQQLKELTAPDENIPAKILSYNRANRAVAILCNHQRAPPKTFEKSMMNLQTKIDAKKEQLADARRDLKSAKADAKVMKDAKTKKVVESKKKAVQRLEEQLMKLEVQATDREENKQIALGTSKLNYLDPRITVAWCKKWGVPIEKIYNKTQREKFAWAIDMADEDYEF
Outline: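 Stopped with SDS and proteinase K, 1 h at 37 °C. Alkali-denatured with NaOH/EDTA/sucrose/bromophenol blue, then run on neutral agarose gel.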

[2] = Cytotoxicity against human RPMI8402 cells after MTT assay; format: functional, cell-based; details: RPMI 8402
Outline: (§1)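 Suspension cultures at 37 °C, 5% CO2, in RPMI with 10% heat-inactivated FBS, 2 mM L-glutamine, penicillin and streptomycin. Continuous 4-day exposure to a range of drug concentrations, then MTT read-out to give IC50. Drug-free control included. At least two runs, six replicate wells each.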

[3] = Cytotoxicity against camptothecin-resistant human CPT-K5 cells after MTT assay; format: functional, cell-based; outline: as §1
[4] = test system: P388; experiment: Cytotoxicity against mouse P388 cells after MTT assay; format: functional, cell-based; outline: as §1
[5] = Cytotoxicity against camptothecin-resistant and TOP1 deficient mouse P388/CPT45 cells after MTT assay; format: functional, cell-based; details: P388CPT45; outline: as §1
[6] = Cytotoxicity against human KB3-1 cells after MTT assay; format: functional, cell-based; details: KB 3-1
Outline: (§2)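 IC50 after continuous 4-day exposure to varying drug concentrations, with MTT read at the end of day 4. A drug-free control was included. At least two runs, each in six replicate wells.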

[7] = Cytotoxicity against multidrug resistant human KBV-1 cells overexpressing MDR1 after MTT assay; format: functional, cell-based; details: KB-V1; outline: as §2
[8] = Cytotoxicity against multidrug resistant human KBH5.0 cells overexpressing BCRP after MTT assay; format: functional, cell-based; details: KBH5.0 cell; outline: as §2
[9] = test system: MDA-MB-435 (human); experiment: Antitumor activity against human MDA-MB-435 cells xenografted in NCR/NU NU mouse assessed as tumor volume measured on day 7 initially dosed at 2 mg/kg, ip qd x 5/week for 2 weeks and was gradually increased to 6 mg/kg x 5/week schedule
[10] = test system: MDA-MB-435 (human); experiment: Antitumor activity against human MDA-MB-435 cells xenografted in NCR/NU NU mouse assessed as tumor volume measured on day 42 initially dosed at 2 mg/kg, ip qd x 5/week for 2 weeks and was gradually increased to 6 mg/kg x 5/week schedule
[11] = test system: MDA-MB-435 (human); experiment: Antitumor activity against human MDA-MB-435 cells xenografted in NCR/NU NU mouse assessed as tumor volume measured on day 49 initially dosed at 2 mg/kg, ip qd x 5/week for 2 weeks and was gradually increased to 6 mg/kg x 5/week schedule
[12] = test system: MDA-MB-435 (human); experiment: Antitumor activity against human MDA-MB-435 cells xenografted in NCR/NU NU mouse assessed as tumor volume measured on day 14 initially dosed at 2 mg/kg, ip qd x 5/week for 2 weeks and was gradually increased to 6 mg/kg x 5/week schedule
[13] = test system: MDA-MB-435 (human); experiment: Antitumor activity against human MDA-MB-435 cells xenografted in NCR/NU NU mouse assessed as tumor volume measured on day 21 initially dosed at 2 mg/kg, ip qd x 5/week for 2 weeks and was gradually increased to 6 mg/kg x 5/week schedule
[14] = test system: MDA-MB-435 (human); experiment: Antitumor activity against human MDA-MB-435 cells xenografted in NCR/NU NU mouse assessed as tumor volume measured on day 28 initially dosed at 2 mg/kg, ip qd x 5/week for 2 weeks and was gradually increased to 6 mg/kg x 5/week schedule
[15] = test system: MDA-MB-435 (human); experiment: Antitumor activity against human MDA-MB-435 cells xenografted in NCR/NU NU mouse assessed as tumor volume measured on day 35 initially dosed at 2 mg/kg, ip qd x 5/week for 2 weeks and was gradually increased to 6 mg/kg x 5/week schedule
[16] = test system: MDA-MB-435 (human); experiment: Antitumor activity against human MDA-MB-435 cells xenografted in NCR/NU NU mouse assessed as tumor volume measured on day 7 initially dosed at 5 mg/kg, ip qd x 5/week for 2 weeks and was gradually increased to 6 mg/kg x 5/week for 2 weeks and adjusted to 6 mg/kg qd x 3/week for 1 week schedule
[17] = test system: MDA-MB-435 (human); experiment: Antitumor activity against human MDA-MB-435 cells xenografted in NCR/NU NU mouse assessed as tumor volume measured on day 14 initially dosed at 5 mg/kg, ip qd x 5/week for 2 weeks and was gradually increased to 6 mg/kg x 5/week for 2 weeks and adjusted to 6 mg/kg qd x 3/week for 1 week schedule
[18] = test system: MDA-MB-435 (human); experiment: Antitumor activity against human MDA-MB-435 cells xenografted in NCR/NU NU mouse assessed as tumor volume measured on day 21 initially dosed at 5 mg/kg, ip qd x 5/week for 2 weeks and was gradually increased to 6 mg/kg x 5/week for 2 weeks and adjusted to 6 mg/kg qd x 3/week for 1 week schedule
[19] = test system: MDA-MB-435 (human); experiment: Antitumor activity against human MDA-MB-435 cells xenografted in NCR/NU NU mouse assessed as tumor volume measured on day 28 initially dosed at 5 mg/kg, ip qd x 5/week for 2 weeks and was gradually increased to 6 mg/kg x 5/week for 2 weeks and adjusted to 6 mg/kg qd x 3/week for 1 week schedule
[20] = test system: MDA-MB-435 (human); experiment: Antitumor activity against human MDA-MB-435 cells xenografted in NCR/NU NU mouse assessed as tumor volume measured on day 35 initially dosed at 5 mg/kg, ip qd x 5/week for 2 weeks and was gradually increased to 6 mg/kg x 5/week for 2 weeks and adjusted to 6 mg/kg qd x 3/week for 1 week schedule
[21] = test system: MDA-MB-435 (human); experiment: Antitumor activity against human MDA-MB-435 cells xenografted in NCR/NU NU mouse assessed as tumor volume measured on day 42 initially dosed at 5 mg/kg, ip qd x 5/week for 2 weeks and was gradually increased to 6 mg/kg x 5/week for 2 weeks and adjusted to 6 mg/kg qd x 3/week for 1 week schedule
[22] = test system: MDA-MB-435 (human); experiment: Antitumor activity against human MDA-MB-435 cells xenografted in NCR/NU NU mouse assessed as tumor volume measured on day 49 initially dosed at 5 mg/kg, ip qd x 5/week for 2 weeks and was gradually increased to 6 mg/kg x 5/week for 2 weeks and adjusted to 6 mg/kg qd x 3/week for 1 week schedule
[23] = in the assay text read “relative to topotecan” for “relative to camptothecin”

Row | Structure (SMILES) | Activity [1, 23] | pIC50 [2] | pIC50 [3] | pIC50 [4] | pIC50 [5] | pIC50 [6] | pIC50 [7] | pIC50 [8] | Activity [9] [mm3] | Activity [10] [mm3] | Activity [11] [mm3] | Activity [12] [mm3] | Activity [13] [mm3] | Activity [14] [mm3] | Activity [15] [mm3] | also measured
1 | C#CCN(CC)CCn1c(=O)c2cc(OC)c(OC)cc2c2cnc3cc4c(cc3c21)OCO4 | > 10 | 7.77 | < 5.00 | 7.46 | 5.64 | 7.15 | 7.00 | 6.96 | 115 | 349 | 488 | 106 | 170 | 204 | 331 | –
2 | C#CCN(CCn1c(=O)c2cc(OC)c(OC)cc2c2cnc3cc4c(cc3c21)OCO4)C(C)C | > 10 | 7.19 | < 5.00 | 7.10 | 5.43 | 7.00 | 6.37 | 7.15 | 99 | 310 | 357 | 112 | 165 | 170 | 234 | –
3 | CC[C@@]1(O)C(=O)OCc2c1cc1n(c2=O)Cc2cc3c(CN(C)C)c(O)ccc3nc2-1 [TOPOTECAN] | 1 | 7.68 | < 5.00 | – | < 5.00 | 7.40 | – | 6.36 | – | – | – | – | – | – | – | –
4 | COc1cc2c(=O)n(CCN(CC(F)(F)F)C(C)C)c3c4cc5c(cc4ncc3c2cc1OC)OCO5 | > 10 | 5.72 | < 5.00 | 5.96 | < 5.00 | 6.00 | 5.36 | 5.96 | – | – | – | – | – | – | – | –
5 | CCN(CC#N)CCn1c(=O)c2cc(OC)c(OC)cc2c2cnc3cc4c(cc3c21)OCO4 | < 0.2 | 9.00 | 6.17 | 9.00 | 6.89 | 8.40 | 7.47 | 8.15 | 100 | 361 | 435 | 156 | 178 | 202 | 293 | –
6 | COc1cc2c(=O)n(CCN(C)CC(F)(F)F)c3c4cc5c(cc4ncc3c2cc1OC)OCO5 | > 10 | 6.60 | < 5.00 | 6.60 | < 5.00 | 6.39 | 6.00 | 6.20 | – | – | – | – | – | – | – | –
7 | COc1cc2c(=O)n(CCN(C)CC#N)c3c4cc5c(cc4ncc3c2cc1OC)OCO5 | < 0.2 | 8.40 | 6.01 | 8.52 | 6.66 | 8.30 | 7.37 | 7.57 | 149 | 669 | 919 | 222 | 370 | 392 | 528 | –
8 | CC[C@@]1(O)C(=O)OCc2c1cc1n(c2=O)Cc2cc3ccccc3nc2-1 [CAMPTOTHECIN] | – | 8.22 | < 5.00 | – | < 5.00 | – | – | – | – | – | – | – | – | – | – | –
9 | CCN(CCn1c(=O)c2cc(OC)c(OC)cc2c2cnc3cc4c(cc3c21)OCO4)CC(F)(F)F | > 10 | 6.15 | < 5.00 | 6.21 | < 5.00 | 6.19 | 5.54 | 6.12 | 127 | 543 | 718 | 176 | 268 | 310 | 435 | –
10 | CCOc1cc2c(=O)n(CCN(C)C)c3c4cc5c(cc4ncc3c2cc1OCC)OCO5 | – | 6.82 | 6.85 | 7.82 | 7.89 | 7.15 | 6.72 | 7.00 | – | – | – | – | – | – | – | Activity [1]: > 10
11 | COc1cc2c(=O)n(CCN(CC#N)C(C)C)c3c4cc5c(cc4ncc3c2cc1OC)OCO5 | < 0.2 | 8.70 | 5.89 | 8.70 | 7.22 | 8.22 | 7.37 | 8.05 | – | – | – | – | – | – | – | Activity [16]: 142 mm3; Activity [17]: 175 mm3; Activity [18]: 213 mm3; Activity [19]: 220 mm3; Activity [20]: 250 mm3; Activity [21]: 286 mm3; Activity [22]: 314 mm3
